The source made the active and inactive calls. The rule behind the calls is not given here.
Key:
[1] = molecular target: T1, Retinoic acid receptor gamma (Homo sapiens) (UniProt P13631); assay: Percent maximal induction of human RAR-gamma receptor relative to ATRA; Inactive; type: functional
T1 sequence (whole entry): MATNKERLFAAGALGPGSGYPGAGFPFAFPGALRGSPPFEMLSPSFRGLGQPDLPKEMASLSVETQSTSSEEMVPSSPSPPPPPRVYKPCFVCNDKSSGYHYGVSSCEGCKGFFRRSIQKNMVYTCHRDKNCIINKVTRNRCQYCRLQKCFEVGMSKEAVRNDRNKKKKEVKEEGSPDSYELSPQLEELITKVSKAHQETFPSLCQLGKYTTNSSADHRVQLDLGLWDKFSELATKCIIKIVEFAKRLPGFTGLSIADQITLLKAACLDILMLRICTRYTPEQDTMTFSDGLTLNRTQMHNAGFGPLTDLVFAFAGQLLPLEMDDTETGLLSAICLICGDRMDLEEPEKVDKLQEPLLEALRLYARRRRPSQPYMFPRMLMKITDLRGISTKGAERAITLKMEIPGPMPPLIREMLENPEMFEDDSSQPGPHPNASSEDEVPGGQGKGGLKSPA

[2] = molecular target: T2, Retinoic acid receptor alpha (Homo sapiens) (UniProt P10276); assay: Percent maximal induction of human RAR-alpha receptor relative to ATRA; Inactive; type: functional
T2 sequence (whole entry): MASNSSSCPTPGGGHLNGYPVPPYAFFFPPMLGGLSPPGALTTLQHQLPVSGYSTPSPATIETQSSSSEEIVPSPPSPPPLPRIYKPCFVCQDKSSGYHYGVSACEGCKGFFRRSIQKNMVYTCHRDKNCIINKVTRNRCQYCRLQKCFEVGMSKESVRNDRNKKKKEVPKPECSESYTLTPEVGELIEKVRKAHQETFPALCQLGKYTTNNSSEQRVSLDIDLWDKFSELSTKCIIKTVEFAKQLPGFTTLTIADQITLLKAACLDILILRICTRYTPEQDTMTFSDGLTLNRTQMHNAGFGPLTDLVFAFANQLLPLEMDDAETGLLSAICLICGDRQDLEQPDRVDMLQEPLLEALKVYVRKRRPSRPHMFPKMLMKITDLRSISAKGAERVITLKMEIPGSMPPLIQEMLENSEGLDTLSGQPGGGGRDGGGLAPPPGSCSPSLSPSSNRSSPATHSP

[3] = molecular target: T2, Retinoic acid receptor alpha (Homo sapiens); assay: Relative EC30 for human RAR-alpha receptor as EC30(compound) divided by EC30(ATRA); Inactive
[4] = molecular target: T1, Retinoic acid receptor gamma (Homo sapiens); assay: Relative EC30 for human RAR-gamma receptor as EC30(compound) divided by EC30(ATRA); inactive
[5] = molecular target: T3, Retinoic acid receptor beta (Homo sapiens) (UniProt P10826); assay: Relative EC30 for human RAR-beta receptor as EC30(compound) divided EC30(ATRA); Inactive
T3 sequence (whole entry): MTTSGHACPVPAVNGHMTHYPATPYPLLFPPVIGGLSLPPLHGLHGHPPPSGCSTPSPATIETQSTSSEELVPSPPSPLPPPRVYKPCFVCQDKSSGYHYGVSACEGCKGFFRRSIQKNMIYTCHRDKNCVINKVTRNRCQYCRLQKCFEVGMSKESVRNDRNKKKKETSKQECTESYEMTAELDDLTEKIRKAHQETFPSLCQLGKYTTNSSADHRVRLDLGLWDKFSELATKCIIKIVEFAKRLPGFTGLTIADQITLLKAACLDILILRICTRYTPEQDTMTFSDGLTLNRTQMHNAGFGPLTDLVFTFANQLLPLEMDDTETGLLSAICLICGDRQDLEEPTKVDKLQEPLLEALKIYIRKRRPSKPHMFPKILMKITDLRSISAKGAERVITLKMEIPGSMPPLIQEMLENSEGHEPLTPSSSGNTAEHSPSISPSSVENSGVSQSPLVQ

[6] = molecular target: T3, Retinoic acid receptor beta (Homo sapiens); assay: Percent maximal induction of human RAR-beta receptor relative to ATRA; Inactive; type: functional
[7] = molecular target: T1, Retinoic acid receptor gamma (Homo sapiens); assay: Relative EC30 for human RAR-gamma receptor as EC30(compound) divided by EC30(ATRA); Inactive
[8] = molecular target: T3, Retinoic acid receptor beta (Homo sapiens); assay: Relative EC30 for human RAR-beta receptor as EC30(compound) divided by EC30(ATRA)
[9] = molecular target: T1, Retinoic acid receptor gamma (Homo sapiens); assay: Relative IC50 for human RAR-gamma receptor as IC50(compound) divided by IC50(ATRA)
In short: (§1)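 Competitive binding used nuclear extracts of BHK clones stably expressing human RAR-α, β or γ, selected in 250 nM methotrexate. Extracts were incubated with [³H]-ATRA (added as 10 nM solution) and unlabeled compound for 16 h at 4 °C. Free ligand was removed with charcoal/dextran, and the supernatant was counted. Nonspecific binding was taken as binding with 1000-fold excess unlabeled ligand. IC50 from logarithmic plots was divided by the IC50 of ATRA.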

[10] = molecular target: T3, Retinoic acid receptor beta (Homo sapiens); assay: Relative IC50 for human RAR-beta receptor IC50(compound) divided by IC50(ATRA); in short: as §1
[11] = molecular target: T2, Retinoic acid receptor alpha (Homo sapiens); assay: Relative IC50 for human RAR-alpha receptor as IC50(compound) divided by IC50(ATRA); in short: as §1

## CCC\C(=C(F)/C=C/C(C)=C/C(=O)O)c1ccc2c(c1)CCCN2C(C)C
[1]
  Efficacy: inactive
[2]
  Efficacy: inactive
[3]
  Relative EC30: inactive
[4]
  Relative EC30: inactive

## CCCC\C(=C(F)/C=C/C(C)=C/C(=O)O)c1ccc2c(c1)CCCN2C(C)C
[1]
  Efficacy: inactive
[5]
  Relative EC30: inactive
[2]
  Efficacy: inactive
[6]
  Efficacy: inactive
[7]
  Relative EC30: inactive
[3]
  Relative EC30: inactive

## CC\C(=C(F)/C=C/C(C)=C/C(=O)O)c1ccc2c(c1)CCCN2C(C)C
[1]
  Efficacy: inactive
[2]
  Efficacy: inactive
[8]
  Relative EC30: 1600

## CC(/C=C/C=C(\C)c1ccc2c(c1)CCCN2C(C)C)=C\C(=O)O
[9]
  Relative IC50: 187
[10]
  Relative IC50: 432
[11]
  Relative IC50: 372

Source: ChEMBL document CHEMBL1131609, “Syntheses and structure-activity relationships of novel retinoid X receptor agonists” (J Med Chem, 1998)
